How the values were obtained:
[1] = tested on: CEM-SS; assay: Anti-HIV-1 activity against CEM-SS cell lines; type: functional, cell-based; conditions: Homo sapiens
Summary of the method: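 HIV-1 LAI (grown in CEM-SS) infecting CEM-SS cells kept in RPMI + 10% heat-treated FCS; 30-min adsorption, unbound virus washed off, then 5 days culture with graded compound concentrations. Virus output read as reverse transcriptase activity in supernatant. Triplicate per concentration, experiment run twice; IC50 from median-effect plot of dose-effect data.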

[2] = tested on: CEM-SS; assay: Cytotoxicity towards uninfected CEM-SS cell lines; type: functional; conditions: Homo sapiens
Summary of the method: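 Uninfected CEM-SS cells exposed 5 days to varied compound concentrations; viability by MTT colorimetric test. CC50 is the concentration halving OD540, from median-effect dose analysis. Triplicate per concentration, experiment repeated twice.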

[3] = tested on: MT4; assay: (§1) Cytotoxicity towards uninfected MT-4 cell lines; type: functional; conditions: Homo sapiens
Summary of the method: (§2)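 Uninfected MT4 cells with graded compound levels; viability by MTT reduction to formazan. Triplicate per concentration, experiment run twice.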

[4] = tested on: MT4; assay: (§3) Anti-HIV-1 activity against MT-4 cell lines; type: functional, cell-based; conditions: Homo sapiens
Summary of the method: (§4)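 MT4 cells (RPMI + 10% heat-treated FCS) infected with HIV-1; protection from virus-induced cytopathicity read by MTT reduction to formazan by mitochondrial dehydrogenases. Triplicate per concentration, experiment repeated twice. Where inhibition stayed under 50%, the measured percentage is reported in parentheses.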

[5] = tested on: PBMC; assay: Cytotoxicity towards uninfected PBMC cell lines; type: functional; conditions: Homo sapiens
Summary of the method: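 Uninfected PBMC incubated 7 days with compound; viability by colorimetric MTT assay. Triplicate per concentration, experiment repeated twice.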

[6] = tested on: PBMC; assay: (§5) Anti-HIV-1 activity against PBMC cell lines; type: functional, cell-based; conditions: Homo sapiens
Summary of the method: (§6)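 Infected PBMC grown 7 days with graded compound concentrations after virus incubation; HIV-1 production measured as reverse transcriptase activity in culture supernatant. Triplicate per concentration, whole experiment done twice.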

[7] = tested on: PBMC; assay: as §5; type: functional, Homo sapiens; summary of the method: as §6
[8] = tested on: MT4; assay: as §3; type: functional; conditions: Homo sapiens; summary of the method: as §4
[9] = tested on: MT4; assay: as §1; type: functional, Homo sapiens; summary of the method: as §2

Compound | IC50 [1] [µM] | CC50 [2] [µM] | CC50 [3] [µM] | IC50 [4] [µM] | CC50 [5] [µM] | IC50 [6] [µM] | Inhibition [7] [%] | CC50 [8] [µM] | Inhibition [9] [%]
COC(=O)C(CCCN=C(N)N)NC(=O)CCNC(=O)c1cccc(-c2c3cc(N)ccc3c3ccc(N)cc3[n+]2C)c1 (centres undefined) | 83 | 85 | 21 | > 100 | 47 | 78 |  |  | 
COC(=O)C(CCCN=C(N)N)NC(=O)CCCCCNC(=O)c1cccc(-c2c3cc(N)ccc3c3ccc(N)cc3[n+]2C)c1 (centres undefined) | > 100 | > 100 | 60 | > 100 | > 100 | 89 |  |  | 
C[n+]1c(-c2cccc(C(=O)NCCC(=O)NC(CCCN=C(N)N)C(=O)O)c2)c2cc(N)ccc2c2ccc(N)cc21 (centres undefined) | > 100 | > 100 | 47 | > 100 | > 100 | 73 |  |  | 
C[n+]1c(-c2cccc(C(=O)O)c2)c2cc(N)ccc2c2ccc(N)cc21 | 95 | > 100 | 42 | > 100 | 44 | 20 |  |  | 
C[n+]1c(-c2cccc(C(=O)NCCCCCC(=O)NC(CCCN=C(N)N)C(=O)O)c2)c2cc(N)ccc2c2ccc(N)cc21.[Cl-] (centres undefined) | > 100 | > 100 | 59 | > 100 | > 100 | > 100 | 40 |  | 
C[n+]1c(-c2cccc(C(=O)NCCCCCC(=O)NCCC(=O)NC(CCCN=C(N)N)C(=O)O)c2)c2cc(N)ccc2c2ccc(N)cc21 (centres undefined) | 2.4 | > 100 | > 100 | 11 | > 100 | 2.5 |  |  | 
COC(=O)C(CCCN=C(N)N)NC(=O)CCNC(=O)CCCCCNC(=O)c1cccc(-c2c3cc(N)ccc3c3ccc(N)cc3[n+]2C)c1.[Cl-] (centres undefined) | 4.6 | > 100 |  | > 100 | > 100 | 8.7 |  | > 100 | 45
